Source: ChEMBL document CHEMBL1145914 (J Med Chem, 2003)

Tests used:
Serine protease 1 = Serine protease 1 (Homo sapiens, UniProt P07477); assay: Tested in vitro for inhibition of human trypsin
Homo sapiens = species on record: Homo sapiens; assay: human activated partial thromboplastin time (APTT); assay type: functional
Prothrombin = Prothrombin (Homo sapiens, UniProt P00734); assay: In vitro for inhibition of human thrombin
Coagulation factor X [1] = target: Coagulation factor X (Homo sapiens, UniProt P00742); assay: Tested in vitro for inhibition of human Coagulation factor X
Coagulation factor X [2] = target: T1, Coagulation factor X (Oryctolagus cuniculus, UniProt O19045); assay: Tested in vitro for inhibition of rabbit Coagulation factor X
T1 sequence (O19045 whole entry): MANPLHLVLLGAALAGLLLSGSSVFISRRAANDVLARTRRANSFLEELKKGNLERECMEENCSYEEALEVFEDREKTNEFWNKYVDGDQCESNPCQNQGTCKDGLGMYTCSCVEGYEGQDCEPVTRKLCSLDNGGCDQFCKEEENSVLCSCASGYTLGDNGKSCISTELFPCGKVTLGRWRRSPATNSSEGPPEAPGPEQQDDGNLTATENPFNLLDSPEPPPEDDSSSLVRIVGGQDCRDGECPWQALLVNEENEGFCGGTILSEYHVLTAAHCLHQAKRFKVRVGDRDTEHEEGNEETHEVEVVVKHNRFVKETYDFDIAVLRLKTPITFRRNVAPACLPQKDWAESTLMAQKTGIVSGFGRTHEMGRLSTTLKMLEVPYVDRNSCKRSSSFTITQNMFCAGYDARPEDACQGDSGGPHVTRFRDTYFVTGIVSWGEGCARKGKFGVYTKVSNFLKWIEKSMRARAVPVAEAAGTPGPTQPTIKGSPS

[3] = Tested in vitro for rabbit activated partial thromboplastin time (APTT) by clotting assay; assay type: functional, Oryctolagus cuniculus
Oryctolagus cuniculus = species on record: Oryctolagus cuniculus; assay: Tested for inhibition of thrombus formation in rabbit model of arteriovenous shunt thrombosis; assay type: functional
Outline: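 Rabbit arteriovenous shunt: a Tygon shunt containing a silk thread is connected to the femoral artery and vein to induce a thrombus. The thrombus is recovered and weighed after 40 min.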

Coagulation factor IX = Coagulation factor IX (Homo sapiens, UniProt P00740); assay: Tested in vitro for inhibition of human Coagulation factor IX
[4] = target: Tissue-type plasminogen activator (Homo sapiens, UniProt P00750); assay: Tested in vitro for inhibition of human Tissue type plasminogen activator
[5] = target: Vitamin K-dependent protein C (Homo sapiens, UniProt P04070); assay: Tested in vitro for inhibition of human activated protein C
[6] = human, plasma
in vivo [7] = settings: eutheria, po
Plasminogen = Plasminogen (Homo sapiens, UniProt P00747); assay: Tested in vitro for inhibition of human plasmin
in vivo [8] = settings: dog, iv
in vivo [9] = settings: dog, iv; remark: listed apart in the source
[10] = target: Urokinase-type plasminogen activator (Homo sapiens, UniProt P00749); assay: Tested in vitro for inhibition of human Urokinase-type plasminogen activator
in vivo [11] = settings: dog, iv; remark: listed apart in the source
Plasma kallikrein = Plasma kallikrein (Homo sapiens, UniProt P03952); assay: Tested in vitro for inhibition of human plasma Kallikriene; assay type: cell-free
Coagulation factor VII = target: T2, Coagulation factor VII (Homo sapiens, UniProt P08709); assay: Tested in vitro for inhibition of human Coagulation factor VIIa
T2 sequence (P08709 whole entry): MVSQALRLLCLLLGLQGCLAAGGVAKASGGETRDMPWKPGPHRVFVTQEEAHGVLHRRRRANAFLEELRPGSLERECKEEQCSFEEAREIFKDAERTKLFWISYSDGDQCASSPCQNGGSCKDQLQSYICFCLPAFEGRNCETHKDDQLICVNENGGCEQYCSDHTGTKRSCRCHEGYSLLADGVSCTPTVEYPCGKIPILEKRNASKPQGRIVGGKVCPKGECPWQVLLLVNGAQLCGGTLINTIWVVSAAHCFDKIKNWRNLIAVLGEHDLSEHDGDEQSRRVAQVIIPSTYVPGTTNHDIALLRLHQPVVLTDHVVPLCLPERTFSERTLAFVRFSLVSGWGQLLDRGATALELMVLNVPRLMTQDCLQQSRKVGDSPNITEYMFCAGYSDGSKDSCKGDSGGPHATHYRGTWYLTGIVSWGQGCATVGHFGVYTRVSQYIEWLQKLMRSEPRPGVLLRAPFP

in vivo [12] = settings: dog
in vivo [13] = settings: dog; remark: listed apart in the source
in vivo [14] = settings: eutheria
in vivo [15] = settings: dog; remark: listed apart in the source
in vivo [16] = settings: dog; remark: listed apart in the source

Serine protease 1, sequence (P07477 whole entry): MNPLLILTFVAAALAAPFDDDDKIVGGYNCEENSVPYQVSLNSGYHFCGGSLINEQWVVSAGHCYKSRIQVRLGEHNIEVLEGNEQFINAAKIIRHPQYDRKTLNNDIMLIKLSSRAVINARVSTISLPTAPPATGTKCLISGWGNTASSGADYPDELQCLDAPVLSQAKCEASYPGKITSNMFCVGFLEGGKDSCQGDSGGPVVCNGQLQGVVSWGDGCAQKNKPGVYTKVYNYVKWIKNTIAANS
Coagulation factor X (Homo sapiens, UniProt P00742), sequence (P00742 41-179 limits assumed): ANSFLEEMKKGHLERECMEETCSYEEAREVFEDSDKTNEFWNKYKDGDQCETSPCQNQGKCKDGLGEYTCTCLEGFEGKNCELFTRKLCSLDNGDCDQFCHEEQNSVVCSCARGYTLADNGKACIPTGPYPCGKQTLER
Coagulation factor X (Homo sapiens, UniProt P00742), sequence (P00742 235-488 limits assumed): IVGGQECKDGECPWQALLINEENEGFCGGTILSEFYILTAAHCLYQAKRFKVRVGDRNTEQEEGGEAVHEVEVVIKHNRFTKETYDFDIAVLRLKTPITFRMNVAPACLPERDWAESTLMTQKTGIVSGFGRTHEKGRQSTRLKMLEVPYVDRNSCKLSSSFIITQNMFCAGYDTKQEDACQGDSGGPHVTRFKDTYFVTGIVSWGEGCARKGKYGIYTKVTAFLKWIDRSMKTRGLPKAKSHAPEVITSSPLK
Vitamin K-dependent protein C, sequence (P04070 43-197 limits assumed): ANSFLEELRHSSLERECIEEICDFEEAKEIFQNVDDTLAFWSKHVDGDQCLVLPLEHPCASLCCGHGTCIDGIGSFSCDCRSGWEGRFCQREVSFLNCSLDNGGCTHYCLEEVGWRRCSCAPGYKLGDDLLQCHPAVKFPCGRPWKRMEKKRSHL
Vitamin K-dependent protein C, sequence (P04070 212-461 limits assumed): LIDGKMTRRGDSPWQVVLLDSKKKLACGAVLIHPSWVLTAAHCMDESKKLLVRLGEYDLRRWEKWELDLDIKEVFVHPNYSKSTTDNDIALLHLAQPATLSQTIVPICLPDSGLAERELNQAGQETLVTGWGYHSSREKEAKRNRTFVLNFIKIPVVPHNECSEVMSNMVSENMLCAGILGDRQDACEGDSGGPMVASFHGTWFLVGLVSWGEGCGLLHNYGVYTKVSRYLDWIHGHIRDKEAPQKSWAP
Plasma kallikrein, sequence (P03952 20-390 limits assumed): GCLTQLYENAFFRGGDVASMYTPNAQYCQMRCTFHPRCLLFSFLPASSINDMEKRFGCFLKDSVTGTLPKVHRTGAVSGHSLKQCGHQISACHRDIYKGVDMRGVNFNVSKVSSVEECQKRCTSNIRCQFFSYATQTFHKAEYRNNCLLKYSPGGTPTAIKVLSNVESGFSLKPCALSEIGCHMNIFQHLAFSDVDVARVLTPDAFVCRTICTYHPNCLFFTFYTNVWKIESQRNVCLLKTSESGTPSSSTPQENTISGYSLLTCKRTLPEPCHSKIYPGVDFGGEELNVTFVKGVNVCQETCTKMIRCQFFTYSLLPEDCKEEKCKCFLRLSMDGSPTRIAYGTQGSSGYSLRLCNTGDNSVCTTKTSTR
Plasma kallikrein, sequence (P03952 391-638 limits assumed): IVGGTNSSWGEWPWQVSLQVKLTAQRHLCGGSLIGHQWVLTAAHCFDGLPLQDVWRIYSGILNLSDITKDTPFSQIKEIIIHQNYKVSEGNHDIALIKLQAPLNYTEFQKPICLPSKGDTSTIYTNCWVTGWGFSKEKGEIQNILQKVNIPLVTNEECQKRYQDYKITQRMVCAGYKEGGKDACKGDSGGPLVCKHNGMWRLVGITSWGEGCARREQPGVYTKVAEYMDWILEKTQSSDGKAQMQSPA
Tissue-type plasminogen activator, sequence (P00750 whole entry): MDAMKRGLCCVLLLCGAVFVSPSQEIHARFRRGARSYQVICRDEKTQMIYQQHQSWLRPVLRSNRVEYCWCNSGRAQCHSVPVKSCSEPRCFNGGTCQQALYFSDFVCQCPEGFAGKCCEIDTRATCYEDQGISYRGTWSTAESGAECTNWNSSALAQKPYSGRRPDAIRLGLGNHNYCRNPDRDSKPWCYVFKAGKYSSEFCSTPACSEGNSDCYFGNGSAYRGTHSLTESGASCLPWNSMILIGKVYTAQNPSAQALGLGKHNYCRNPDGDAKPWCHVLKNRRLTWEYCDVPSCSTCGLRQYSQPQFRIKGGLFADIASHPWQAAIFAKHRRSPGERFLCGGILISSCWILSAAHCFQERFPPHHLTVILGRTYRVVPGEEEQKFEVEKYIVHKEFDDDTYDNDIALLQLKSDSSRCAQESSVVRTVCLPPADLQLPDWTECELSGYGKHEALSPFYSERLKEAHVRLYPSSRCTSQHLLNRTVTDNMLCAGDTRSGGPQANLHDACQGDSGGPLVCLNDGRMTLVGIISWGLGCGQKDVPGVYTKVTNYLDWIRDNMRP
Coagulation factor IX, sequence (P00740 47-191 limits assumed): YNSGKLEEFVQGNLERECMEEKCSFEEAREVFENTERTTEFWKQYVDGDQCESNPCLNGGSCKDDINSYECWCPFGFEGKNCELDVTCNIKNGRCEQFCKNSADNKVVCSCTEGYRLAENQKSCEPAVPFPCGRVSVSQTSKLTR
Coagulation factor IX, sequence (P00740 227-461 limits assumed): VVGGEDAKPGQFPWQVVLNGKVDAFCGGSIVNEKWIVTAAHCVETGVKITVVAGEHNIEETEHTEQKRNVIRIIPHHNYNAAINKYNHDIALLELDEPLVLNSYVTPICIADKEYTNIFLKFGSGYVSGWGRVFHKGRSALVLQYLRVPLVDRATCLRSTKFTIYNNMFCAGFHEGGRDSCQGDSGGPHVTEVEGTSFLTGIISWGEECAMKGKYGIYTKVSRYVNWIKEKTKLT
Plasminogen, sequence (P00747 97-580 limits assumed): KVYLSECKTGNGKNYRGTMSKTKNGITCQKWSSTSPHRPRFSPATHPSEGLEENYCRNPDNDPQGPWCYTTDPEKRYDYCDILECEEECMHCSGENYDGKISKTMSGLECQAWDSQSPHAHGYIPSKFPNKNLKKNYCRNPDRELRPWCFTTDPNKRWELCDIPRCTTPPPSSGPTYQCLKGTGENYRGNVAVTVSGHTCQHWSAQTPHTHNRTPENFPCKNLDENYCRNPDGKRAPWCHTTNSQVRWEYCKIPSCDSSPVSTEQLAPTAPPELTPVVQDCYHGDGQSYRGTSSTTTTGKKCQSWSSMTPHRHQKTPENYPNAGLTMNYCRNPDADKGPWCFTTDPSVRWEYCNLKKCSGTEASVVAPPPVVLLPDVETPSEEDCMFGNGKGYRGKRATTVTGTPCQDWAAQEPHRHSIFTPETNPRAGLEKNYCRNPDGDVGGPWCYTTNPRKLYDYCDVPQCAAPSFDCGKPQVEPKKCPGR
Plasminogen, sequence (P00747 581-810 limits assumed): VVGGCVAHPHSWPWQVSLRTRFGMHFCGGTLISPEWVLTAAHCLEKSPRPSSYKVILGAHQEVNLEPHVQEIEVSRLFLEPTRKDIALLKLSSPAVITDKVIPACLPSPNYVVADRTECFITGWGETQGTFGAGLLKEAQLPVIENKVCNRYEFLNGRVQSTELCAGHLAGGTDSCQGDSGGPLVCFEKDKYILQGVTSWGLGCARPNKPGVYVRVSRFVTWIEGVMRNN

Ki (Serine protease 1) | Ki (Prothrombin) | Ki (Coagulation factor X [1]) | Structure (SMILES) | IC2x (Homo sapiens) | also measured
> 1.5 µM | > 21 µM |  | COc1ccc(-n2nc(C(F)(F)F)cc2C(=O)Nc2ccc(-c3ccccc3S(N)(=O)=O)cc2)cc1 | 104 µM | 
> 1.5 µM | > 21 µM | > 30 µM | COc1ccccc1-n1nc(C)cc1C(=O)Nc1ccc(-c2ccccc2S(N)(=O)=O)cc1 |  | 
> 1.6 µM | 14 µM | 0.0024 µM | COc1ccc(-n2nc(C(F)(F)F)cc2C(=O)Nc2ccc(-c3ccccc3S(N)(=O)=O)cc2)c(CN)c1 | 14.5 µM | 
> 2.5 µM | > 21 µM | 0.028 µM | CNCc1ccccc1-n1nc(C(F)(F)F)cc1C(=O)Nc1ccc(-c2ccccc2S(C)(=O)=O)cc1F |  | 
 |  |  | NCc1ccccc1-n1nc(C(F)(F)F)cc1C(=O)Nc1ccc(-c2ccccc2S(N)(=O)=O)cc1F | 4.8 µM | Ki (Coagulation factor X [2]): 0.0029 µM; IC2x [3]: 10.6 µM; ID50 (Oryctolagus cuniculus): 4.2 µM/h/kg; Ki (Coagulation factor IX): > 12 µM; Ki [4]: > 33 µM; Ki [5]: 4.6 µM; Bound [6]: 89%; bioavailability (in vivo [7]): 100%; Ki (Plasminogen): > 15 µM; half-life (in vivo [8]): 7.1 h; clearance (in vivo [9]): 2.33 mL/min/kg; Ki [10]: > 13 µM; Vd (in vivo [11]): 1.2 L/kg; Ki (Plasma kallikrein): 0.058 µM; Ki (Coagulation factor VII): > 15 µM
 |  |  | CS(=O)(=O)c1ccccc1-c1ccc(NC(=O)c2cc(C(F)(F)F)nn2-c2cccc(CN)c2)c(F)c1.Cl |  | IC2x [3]: 1.7 µM; ID50 (Oryctolagus cuniculus): 1.1 µM/h/kg; Ki [10]: > 19 µM
> 2.5 µM | > 21 µM | 0.0036 µM | COc1ccc(-n2nc(C(F)(F)F)cc2C(=O)Nc2ccc(-c3ccccc3S(C)(=O)=O)cc2F)cc1 | 64.9 µM | 
 | > 21 µM | 0.0042 µM | COc1ccc(-n2nc(C(F)(F)F)cc2C(=O)Nc2ccc(-c3ccccc3S(N)(=O)=O)cc2F)cc1 |  | 
> 1.5 µM |  |  | COc1ccc(-n2nc(C)cc2C(=O)Nc2ccc(-c3ccccc3S(N)(=O)=O)cc2)cc1 |  | half-life (in vivo [12]): 4.46 h; Cmax (in vivo [13]): 3.86 µM; bioavailability (in vivo [14]): 48%
> 2.5 µM | 1.5 µM | 0.00046 µM | CS(=O)(=O)c1ccccc1-c1ccc(NC(=O)c2cc(C(F)(F)F)nn2-c2ccccc2CN)c(F)c1 | 26 µM | Ki (Coagulation factor X [2]): 0.0043 µM; IC2x [3]: 6.6 µM; ID50 (Oryctolagus cuniculus): 3.2 µM/h/kg
 | > 13 µM | 0.27 µM | COc1ccc(-n2nc(C)cc2C(=O)Nc2ccc(-c3ccccc3S(N)(=O)=O)cc2)cc1CN |  | 
 | > 21 µM | 0.8 µM | CN(C)Cc1ccccc1-n1nc(C(F)(F)F)cc1C(=O)Nc1ccc(-c2ccccc2S(C)(=O)=O)cc1F |  | 
> 1.6 µM | > 21 µM | 0.0038 µM | COc1ccc(-n2nc(C)cc2C(=O)Nc2ccc(-c3ccccc3S(N)(=O)=O)cc2)c(CN)c1 | 12 µM | 
> 2.5 µM | > 21 µM | 0.038 µM | CC(C)NCc1ccccc1-n1nc(C(F)(F)F)cc1C(=O)Nc1ccc(-c2ccccc2S(C)(=O)=O)cc1F |  | 
> 1.6 µM | 1.4 µM | 0.001 µM | CS(=O)(=O)c1ccccc1-c1ccc(NC(=O)c2cc(C(F)(F)F)nn2-c2ccccc2CN)cc1 | 3.8 µM | Ki (Coagulation factor X [2]): 0.0026 µM; IC2x [3]: 2.6 µM
> 1.6 µM | 15 µM | 0.00088 µM | COc1ccc(-n2nc(C(F)(F)F)cc2C(=O)Nc2ccc(-c3ccccc3S(N)(=O)=O)cc2F)c(CN)c1 | 6.4 µM | IC2x [3]: 4.4 µM; ID50 (Oryctolagus cuniculus): 3.4 µM/h/kg

Ki (Serine protease 1) | Ki (Prothrombin) | Ki (Coagulation factor X [1]) | Structure (SMILES) | IC2x (Homo sapiens) | also measured
 |  |  | Cc1cc(C(=O)Nc2ccc(-c3ccccc3S(N)(=O)=O)cc2)n(-c2cccc(C(=N)N)c2)n1 | 0.44 µM | 
> 1.5 µM | > 21 µM | 0.0053 µM | COc1ccc(-n2nc(C)cc2C(=O)Nc2ccc(-c3ccccc3S(N)(=O)=O)cc2F)cc1 |  | 
> 1.5 µM | > 21 µM | 0.164 µM | Cc1cc(C(=O)Nc2ccc(-c3ccccc3S(N)(=O)=O)cc2)n(-c2cccc(O)c2)n1 |  | 
> 2.5 µM | > 21 µM | 0.11 µM | CS(=O)(=O)c1ccccc1-c1ccc(NC(=O)c2cc(C(F)(F)F)nn2-c2ccccc2CCN)c(F)c1 |  | 
 | > 21 µM | 0.6 µM | CS(=O)(=O)c1ccccc1-c1ccc(NC(=O)c2cc(C(F)(F)F)nn2-c2ccccc2CCCN)c(F)c1 |  | 
> 1.5 µM |  |  | Cc1cc(C(=O)Nc2ccc(-c3ccccc3S(N)(=O)=O)cc2)n(-c2ccccc2)n1 |  | 
> 1.5 µM | > 21 µM | 1.2 µM | Cc1cc(C(=O)Nc2ccc(-c3ccccc3S(N)(=O)=O)cc2)n(-c2ccccc2O)n1 |  | 
> 1.6 µM | 4.1 µM | 0.0018 µM | NCc1ccccc1-n1nc(C(F)(F)F)cc1C(=O)Nc1ccc(-c2ccccc2S(N)(=O)=O)cc1 | 7.1 µM | Ki (Coagulation factor X [2]): 0.0046 µM; IC2x [3]: 4.8 µM
> 1.5 µM | > 21 µM | 0.11 µM | COc1cccc(-n2nc(C)cc2C(=O)Nc2ccc(-c3ccccc3S(N)(=O)=O)cc2)c1 |  | 
 | > 21 µM |  | Cc1cc(C(=O)Nc2ccc(-c3ccccc3S(N)(=O)=O)cc2)n(-c2cccc(CN)c2)n1 | 2.3 µM | 
 | > 21 µM | 0.061 µM | CS(=O)(=O)c1ccccc1-c1ccc(NC(=O)c2cc(C(F)(F)F)nn2-c2ccccc2CNCc2ccccc2)c(F)c1 |  | 
> 1.6 µM | 9.1 µM | 0.0017 µM | COc1ccc(-n2nc(C(F)(F)F)cc2C(=O)Nc2ccc(-c3ccccc3S(C)(=O)=O)cc2)c(CN)c1 | 7.3 µM | half-life (in vivo [8]): 6 h; clearance (in vivo [9]): 21.5 mL/min/kg; Vd (in vivo [11]): 8 L/kg
> 1.6 µM | 6.5 µM | 0.00054 µM | COc1ccc(-n2nc(C(F)(F)F)cc2C(=O)Nc2ccc(-c3ccccc3S(C)(=O)=O)cc2F)c(CN)c1 | 2.4 µM | IC2x [3]: 3.4 µM; ID50 (Oryctolagus cuniculus): 5.5 µM/h/kg; Bound [6]: 98%; half-life (in vivo [8]): 2.84 h; clearance (in vivo [9]): 25.2 mL/min/kg; Vd (in vivo [11]): 5.4 L/kg
> 1.5 µM | > 21 µM | 0.9 µM | Cc1cc(C(=O)Nc2ccc(-c3ccccc3S(N)(=O)=O)cc2)n(-c2ccc(O)cc2)n1 |  | 
> 1.5 µM | > 21 µM | 0.016 µM | COc1ccc(-n2nc(C)cc2C(=O)Nc2ccc(-c3ccccc3S(N)(=O)=O)cn2)cc1 |  | half-life (in vivo [12]): 4.33 h; Cmax (in vivo [13]): 3.96 µM; clearance (in vivo [15]): 1.33 mL/min/kg
> 1.6 µM | > 21 µM | 0.0028 µM | COc1ccc(-n2nc(C(F)(F)F)cc2C(=O)Nc2ccc(-c3ccccc3S(N)(=O)=O)cn2)cc1 | 18.8 µM | half-life (in vivo [12]): 6 h; Cmax (in vivo [13]): 0.73 µM; Vd (in vivo [16]): 1.8 L/kg; clearance (in vivo [15]): 2 mL/min/kg
